Legend:
[1] = species on record: Oryctolagus cuniculus; test: The mean area between curves for conjunctival hyperemia between treated and control eyes. The effect was tested in rabbit at a dose of 0.5 (ug/eye)
[2] = species on record: Felis catus; test: The mean ocular irritation in the treated eyes. An arbitrary scale of from 0 to 3 was used, 0 indicates absence of irritation and 3 complete closure of the lids. The effect was tested in cats at a dose of 1.0 (ug/eye); format: functional
Outline: (§1)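 Ocular irritation was scored in the treated eye of trained female cats, 2–3 kg. Drug was given as one topical 20 µL drop in 0.9% NaCl with 0.5% polysorbate 80. The contralateral eye got vehicle only.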

[3] = species on record: Felis catus; test: The mean area between curves for Intraocular Pressure (IOP) measured in treated and control eyes. The effect was tested in cats at a dose of 1.0 (ug/eye); format: functional
Outline: (§2)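 Domestic female cats, 2–3 kg, trained for IOP measurement. One eye received a topical drop (20 µL) of drug in 0.9% NaCl with 0.5% polysorbate 80; the other eye received vehicle. IOP was read by pneumatonometer under oxibuprocain local anaesthesia before dosing and at 1, 3, 6 and 23 h. The maximal treated-minus-control difference was taken. Area between curves is the treated-eye AUC minus control-eye AUC, per animal.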

[4] = species on record: Felis catus; test: The maximal difference in Intraocular Pressure (IOP) between treated and control eyes. The effect was tested in cats at a dose of 1.0 (ug/eye); format: functional
Outline: as §2

[5] = species on record: Felis catus; test: The maximal difference in […] pupil diameter between treated and control eyes. The effect was tested in cats at a dose of 1.0 (ug/eye); format: functional
Outline: (§3)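 Trained female cats, 2–3 kg, were dosed unilaterally with one 20 µL topical drop of drug in 0.9% NaCl/0.5% polysorbate 80, with vehicle in the contralateral eye. Horizontal pupil diameter was measured with a millimetre ruler under constant 10 lux illumination before dosing and at 1, 3, 6 and 23 h. Reported as maximal treated–control difference or as area between curves, per animal.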

[6] = species on record: Oryctolagus cuniculus; test: The maximal difference in conjunctival hyperemia between treated and control eyes. The effect was tested in rabbit at a dose of 0.5 (ug/eye)
[7] = species on record: Felis catus; test: The mean area between curves for pupil diameter between treated and control eyes. The effect was tested in cats at a dose of 1.0 (ug/eye); format: functional
Outline: as §3

[8] = tested on: Monkey; test: The maximal difference in Intraocular Pressure (IOP) measured in treated and control eyes. The effect was tested in monkey at a dose of 3.0 (ug/eye); format: functional, Cercopithecidae
Outline: (§4)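 Cynomolgus monkeys trained for IOP measurement were sedated with ketamine (2–3 mg/kg) for transport and seated in restraint chairs under oxibuprocain local anaesthesia. One eye received a 10 µL drop of drug in 0.9% NaCl/0.5% polysorbate 80; the fellow eye received vehicle. IOP was read by pneumatonometer calibrated for monkey eyes before dosing and at 1, 2, 4 and 6 h. Matched-pair t test, n = 6.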

[9] = tested on: Monkey; test: The mean area between curves for Intraocular Pressure (IOP) measured in treated and control eyes. The effect was tested in monkey at a dose of 3.0 (ug/eye); format: functional, Cercopithecidae
Outline: as §4

[10] = species on record: Felis catus; test: The mean ocular irritation in the treated eyes. An arbitrary scale of from 0 to 3 was used, 0 indicates absence of irritation and 3 complete closure of the lids. The effect was tested in cats at a dose of 3.0 (ug/eye); format: functional
Outline: as §1

[11] = species on record: Felis catus; test: The maximal difference in Intraocular Pressure (IOP) between treated and control eyes. The effect was tested in cats at a dose of 3.0 (ug/eye); format: functional
Outline: as §2

[12] = species on record: Felis catus; test: The mean area between curves for pupil diameter between treated and control eyes. The effect was tested in cats at a dose of 3.0 (ug/eye); format: functional
Outline: as §3

[13] = species on record: Felis catus; test: The maximal difference in […] pupil diameter between treated and control eyes. The effect was tested in cats at a dose of 3.0 (ug/eye); format: functional
Outline: as §3

[14] = species on record: Felis catus; test: The mean area between curves for Intraocular Pressure (IOP) measured in treated and control eyes. The effect was tested in cats at a dose of 3.0 (ug/eye); format: functional
Outline: as §2

Row | Structure (SMILES) | H ABC [1] | Irritation [2] [arbitrary units] | I ABC [3] | Imax [4] [mmHg] | Pmax [5] [mm] | Hmax [6] | P ABC [7] | Imax [8] [mmHg] | I ABC [9] | Irritation [10] [arbitrary units] | Imax [11] [mmHg] | P ABC [12] | Pmax [13] [mm] | I ABC [14]
1 | CC(C)OC(=O)CCC/C=C\C[C@@H]1[C@@H](/C=C/[C@@H](O)CCc2cccc(-c3ccccc3)c2)[C@H](O)C[C@@H]1O | <1.9 | 0.1 | <-30 | <-4 | -0.3 | <0.9 | 2.3 |  |  |  |  |  |  | 
2 | CC(C)OC(=O)CCC/C=C\C[C@@H]1[C@@H](/C=C/[C@@H](O)CCc2ccc(-c3cccs3)cc2)[C@H](O)C[C@@H]1O | 0 | 0.4 | -84 | <-4.2 | < -0.9 | 0.3 | -2.2 | <1.5 | 6.5 |  |  |  |  | 
3 | CC(=O)c1ccc(CC[C@@H](O)/C=C/[C@@H]2[C@@H](C/C=C\CCCC(=O)OC(C)C)[C@@H](O)C[C@H]2O)cc1 | -0.3 | 0 | -17.9 | -1.8 | -0.2 | -0.2 | 0.2 |  |  |  |  |  |  | 
4 | CC(C)OC(=O)CCC/C=C\C[C@@H]1[C@@H](/C=C/[C@@H](O)CCc2cccc(-c3ccco3)c2)[C@H](O)C[C@@H]1O | 0.3 |  |  |  |  | <0.3 |  |  |  | 0.1 | 0.8 | -2.5 | -0.3 | 9.8
5 | CC(=O)c1cccc(CC[C@H](O)/C=C/[C@@H]2[C@@H](C/C=C\CCCC(=O)OC(C)C)[C@@H](O)C[C@H]2O)c1 | 0 | 1.3 | 7.1 | 0.7 | < -1.8 | -0.1 | <-30 | <-2.8 | <-12.3 |  |  |  |  | 
6 | CC(C)OC(=O)CCC/C=C\C[C@@H]1[C@@H](/C=C/[C@H](O)CCc2ccccc2)[C@H](O)C[C@@H]1O |  | 0 | 0.3 | -0.5 | < -5.7 | <1.7 | <-50.5 |  |  |  |  |  |  | 
7 | CC(C)OC(=O)CCC/C=C\C[C@@H]1[C@@H](/C=C/[C@H](O)CCc2cccc(-c3ccoc3)c2)[C@H](O)C[C@@H]1O | <1.6 |  |  |  |  | <0.5 |  |  |  | 0 | -3 | -13 | -1.3 | -16.3
8 | CC(C)OC(=O)CCC/C=C\C[C@@H]1[C@@H](/C=C/[C@@H](O)CCc2cccc(-c3ccsc3)c2)[C@H](O)C[C@@H]1O | <2.9 | 0.1 | -21 | -1.1 | < -1 | <1.3 | -1.7 |  |  |  |  |  |  | 
9 | CC(=O)c1ccc(CC[C@H](O)/C=C/[C@@H]2[C@@H](C/C=C\CCCC(=O)OC(C)C)[C@@H](O)C[C@H]2O)cc1 | -0.5 | 0 | -4.3 | -0.3 | 0.2 | -0.2 | 1.4 | <-2.3 | <-10 |  |  |  |  | 
10 | CC(C)OC(=O)CCC/C=C\C[C@@H]1[C@@H](/C=C/[C@@H](O)CCc2ccc(-c3ccoc3)cc2)[C@H](O)C[C@@H]1O | 0.3 |  |  |  |  | 0.2 |  |  |  |  |  |  |  | 
11 | CC(C)OC(=O)CCC/C=C\C[C@@H]1[C@@H](/C=C/[C@@H](O)CCc2cccc(-c3cccs3)c2)[C@H](O)C[C@@H]1O | <2.6 | 0.1 | <-40 | <-3 | < -1.5 | <0.9 | -9.2 |  |  | 0.3 | -1.2 | <-28 | < -3.5 | -10.3
12 | CC(C)OC(=O)CCC/C=C\C[C@@H]1[C@@H](/C=C/[C@H](O)CCc2cccc(-c3ccsc3)c2)[C@H](O)C[C@@H]1O | -0.8 | 0.1 | 16 | 1.7 | < -1 | -0.3 | <-14 |  |  |  |  |  |  | 
13 | CC(=O)c1cccc(CC[C@@H](O)/C=C/[C@@H]2[C@@H](C/C=C\CCCC(=O)OC(C)C)[C@@H](O)C[C@H]2O)c1 | -0.7 | 0.3 | -43.3 | -4 | 0.6 | -0.3 | 1.2 |  |  | 0.1 | <-2.6 | -1.4 | < -0.7 | -23.8
14 | CC(C)OC(=O)CCC/C=C\C[C@@H]1[C@@H](/C=C/[C@@H](O)CCc2cccc(-c3ccoc3)c2)[C@H](O)C[C@@H]1O | 1.3 |  |  |  |  | <0.5 |  |  |  | 0.5 | -3 | <-9.3 | -1.3 | -24.4
15 | Cc1cccc(CC[C@@H](O)/C=C/[C@@H]2[C@@H](C/C=C\CCCC(=O)OC(C)C)[C@@H](O)C[C@H]2O)c1 | -0.1 | 0.1 | -1.8 | -0.3 | < -1.5 | 0.2 | <-13.3 |  |  |  |  |  |  | 
16 | CC(C)OC(=O)CCC/C=C\C[C@@H]1[C@@H](/C=C/[C@H](O)CCc2ccc(-c3cccs3)cc2)[C@H](O)C[C@@H]1O | 0.3 |  |  |  |  | 0.3 |  |  |  | 0.2 | -1.3 | 0 | 0 | 4.2
17 | CC(C)OC(=O)CCC/C=C\C[C@@H]1[C@@H](/C=C/[C@H](O)CCc2ccc(-c3ccoc3)cc2)[C@H](O)C[C@@H]1O | -0.7 |  |  |  |  | -0.3 |  |  |  |  |  |  |  | 
18 | CC(C)OC(=O)CCC/C=C\C[C@@H]1[C@@H](/C=C/[C@H](O)CCc2ccc(-c3ccsc3)cc2)[C@H](O)C[C@@H]1O | -0.1 | 0 | -3.1 | -0.3 | < -0.7 | -0.2 | -1.8 |  |  |  |  |  |  | 
19 | CC(C)OC(=O)CCC/C=C\C[C@@H]1[C@@H](/C=C/[C@H](O)CCc2cccc(-c3cccs3)c2)[C@H](O)C[C@@H]1O | 0.1 | 0.3 | 12.8 | <2.2 | < -1.3 | 0.2 | <-12.4 |  |  |  |  |  |  | 
20 | Cc1ccc(CC[C@@H](O)/C=C/[C@@H]2[C@@H](C/C=C\CCCC(=O)OC(C)C)[C@@H](O)C[C@H]2O)cc1 | -0.2 |  |  |  |  | 0.2 |  |  |  | 0 | -1.8 | -0.2 | -0.2 | -10.8
21 | CC(C)OC(=O)CCC/C=C\C[C@@H]1[C@@H](/C=C/[C@H](O)CCc2cccc(-c3ccccc3)c2)[C@H](O)C[C@@H]1O | <2.2 | 0 | -23.5 | <-1.5 | 0.5 | <0.7 | 6.5 |  |  |  |  |  |  | 
22 | CC(C)OC(=O)CCC/C=C\C[C@@H]1[C@@H](/C=C/[C@H](O)CCc2ccc(-c3ccco3)cc2)[C@H](O)C[C@@H]1O | <1 |  |  |  |  | <0.5 |  |  |  | 0.2 | 2.5 | <-10.6 | < -1.5 | -25.8
23 | CC(C)OC(=O)CCC/C=C\C[C@@H]1[C@@H](/C=C/[C@H](O)CCc2cccc(-c3ccco3)c2)[C@H](O)C[C@@H]1O | 0.4 |  |  |  |  | 0.3 |  |  |  | 0.4 | -1.2 | -5.7 | -0.3 | -8
